bCat nuc transl – modulators of beta-catenin nuclear translocation, primary screen, imaging, HeLa cells, immunofluorescence, high-content; nuclear translocation activity, % at 5 µM; actives 0.3% (n = 190,000); AID 1665, 2009;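 active = nuclear translocation activity above 50% at 5 µM, with a well cell count of 50 or more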;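 note: per-cell ratio of nuclear to cytoplasmic median beta-catenin stain intensity; plate controls were DMSO negative control for no effect and GSK-3 inhibitor IX positive control for full effect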
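Read-out: Nuclear/cytoplasmic beta-catenin signal ratio, % activation | Assay system: Human HeLa cell line | Times: 24 h compound exposure at 37°C, 5% CO2 | Signal: Fluorescence imaging of beta-catenin antibody stain plus DAPI | Dosing: 5 µM primary, 0.02–20 µM confirmation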
MT stabilizer – microtubule stabilizers in HeLa cells, primary screen, imaging, high-content imaging; HeLa tubulin immunostaining HCS, 24 h; share of cells brighter than vehicle mean+2SD; actives 0.83% (n = 200,000); % tubulin-high responders, % at 10 µM;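 active = plate Z-score above 3 for both tubulin-high and condensed-nucleus cell shares, with cell loss under 80%, at 10 µM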;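 note: anti alpha tubulin signal scored within the nucleus-defined area of each cell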
ROMK mod – ROMK potassium channel modulators, primary screen, cell-based, thallium flux, MLSMR library; Tet-inducible ROMK, thallium flux fluorescence; actives lie on both sides; actives 2% (n = 130,000); B-score at 10 µM; ATP-sensitive inward rectifier potassium channel 1 (Homo sapiens), P48048; AID 1918, 2009;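 active = signal ratio slope over the read window, or its plate-corrected B-score, at least 3 SD from the plate mean, either direction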;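 note: B-score of the F/F0 ratio slope over 7 to 12 s after thallium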
Target sequence (P48048 whole entry, looked up): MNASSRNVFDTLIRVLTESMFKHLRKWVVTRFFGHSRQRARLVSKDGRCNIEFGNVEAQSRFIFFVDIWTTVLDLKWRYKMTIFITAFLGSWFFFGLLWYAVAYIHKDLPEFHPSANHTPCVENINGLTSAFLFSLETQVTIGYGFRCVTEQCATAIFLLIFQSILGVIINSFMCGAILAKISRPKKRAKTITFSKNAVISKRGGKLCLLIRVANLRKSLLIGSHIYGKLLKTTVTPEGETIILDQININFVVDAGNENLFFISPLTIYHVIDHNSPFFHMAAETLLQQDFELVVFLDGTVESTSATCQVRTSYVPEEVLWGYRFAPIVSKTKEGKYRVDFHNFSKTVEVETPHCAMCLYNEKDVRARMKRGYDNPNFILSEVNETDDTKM
ROMK hit retest – ROMK channel modulator hit retest, confirmation, cell-based, thallium flux, duplicate, resupplied hits | shares compounds with ROMK mod | fluorescence ratio; hits give low values | normalized thallium flux (F/F0 slope) at 10 µM | actives 54% (n = 3,000);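 active = Flux at 10 µM at least 3 SD below or above vehicle control mean in one or both replicates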
* marks the source's active call; other numbers are inactive results; ? = inconclusive; / = no result given. Rows were chosen to be rich in hits. Some 1.9% of all compounds tested hit in one or more screens of this group.

SMILES	bCat nuc transl	MT stabilizer	ROMK mod	ROMK hit retest
O=C(CNC(=O)C(c1ccccc1)c1ccccc1)OCC(=O)c1cccs1	-1	2	-1.1	/
CC(=O)Nc1cccc(NC(=S)Nc2ccc(F)cc2F)c1	0	5	0.028	/
Cc1occc1C(=O)N1CCN(Cc2ccccc2)CC1	-3	2	-0.18	/
Cc1nc2ccccc2c(=O)n1/N=C/c1ccc2ccccc2c1O	1	/	/	0.076
Cc1cccc(C)c1NC(=O)c1ccc(-c2ccc(Cl)cc2Cl)o1	0	0	-2.9*	0.052*
O=C(NNC1=C(C(=O)C(F)(F)F)CCC1)c1cccc(Cl)c1	1	1	5.8*	0.089
CCc1nnc(NC(=O)CSc2nnc(-c3ccncc3)n2C)s1	3	4	/	/
O=C(Cn1cnc2scc(-c3ccccc3)c2c1=O)NCc1ccco1	3	2	-1.2	/
COc1ccc(OC)c(-c2cc(-c3cccnc3)nc(N)c2C#N)c1	1	/	3.5*	0.076
COc1cccc(CNc2ccc(C)c(Cl)c2)c1	-2	1	0.011	/
O=C(NC1CCCCCC1)C1CCCN(S(=O)(=O)c2cccs2)C1 (configuration not stated)	/	3	/	?
O=C(NNC(=O)c1ccccn1)c1cccc([N+](=O)[O-])c1	-3	1	0.95	/
O=C(Cc1ccc([N+](=O)[O-])cc1)NCc1ccc2c(c1)OCO2	2	1	/	/
O=C(COC(=O)/C=C/c1ccc([N+](=O)[O-])cc1)NCc1ccc2c(c1)OCO2	-2	/	/	0.079
CC(C)Sc1nc2c([nH]1)c(=N)ncn2Cc1ccccc1	0	2	-4.4*	0.057*
COc1cccc(C2=NOC(C(=O)NCc3ccc(F)cc3)C2)c1 (configuration not stated)	6	6	/	/
CN(C(=O)CCn1c(=S)oc2ccccc21)c1ccc(F)cc1	-2	5	0.011	/
Cc1noc(C)c1COc1ccc(C(=O)Nc2cccnc2)cc1	-5	7	0.13	/
CCOC(=O)N1CCC(NC(=O)C2CCN(S(=O)(=O)c3ccc4c(c3)oc(=O)n4C)CC2)CC1	-1	2	/	/
CC(C)OP(=O)(OC(C)C)C(O)c1ccc(N(C)C)cc1 (configuration not stated)	-1	/	-0.44	/
COc1ccccc1-c1cc2nc(C)cc(C)n2n1	5	/	/	/
COC(=O)CCS(=O)(=O)c1nc(-c2ccccc2)cc(C(F)(F)F)n1	2	4	/	/
c1ccc2c(c1)CCN(C1=Nc3cccc4cccc1c34)C2	3	34	-2*	0.054*
CC(Oc1ccc(Cl)cc1Cl)C(=O)OCn1nnc2ccccc2c1=O (configuration not stated)	/	3	3.7*	0.083
CCOc1cc(CNC2CCCC2)cc(Cl)c1OCc1ccc(F)cc1	-3	2	-3.8*	0.061*
SMILES	bCat nuc transl	MT stabilizer	ROMK mod	ROMK hit retest
CN(C)Cc1c(O)ccc2occ(C(=O)c3ccccc3)c12	-2	4	/	/
O=C(COc1ccc2c(c1)CCC2)NCc1ccc(Cl)cc1	-4	2	-0.15	/
Cc1onc(-c2ccccc2Cl)c1C(=O)Nc1nnc(-c2cccc([N+](=O)[O-])c2)s1	-1	6	/	0.061*
NC(=O)c1ccc(NC(=O)COC(=O)CCC(=O)c2ccc(Cl)cc2)cc1	-1	2	0.14	/
Cc1ccc(Sc2ccc(N)cn2)cc1	-5	/	/	/
N#C/C(=C\C1CC=CCC1)c1nc2ccccc2[nH]1 (configuration not stated)	0	2	-7*	0.045*
CCn1c(SCc2ccccc2)nnc1-c1cccnc1	0	2	1.4	/
O=C(O)c1ccc(Cl)c(S(=O)(=O)NCc2ccco2)c1	1	1	0.028	/
COc1cc(/C=C2\NC(=S)N(C)C2=O)ccc1O	2	3	-1.2	/
CCOC(=O)C1=C(C)NC(SC)=C(C#N)C1CC(C)C (configuration not stated)	27	/	2.5*	0.08
CC(C)C(C)NC(=O)COC(=O)c1cccc(C(=O)OCC(=O)NC(C)C(C)C)n1 (configuration not stated)	-2	2	0.84	/
O=c1c2cnn(-c3ccccc3)c2nc(-c2cccs2)n1-c1cccc(Cl)c1	3	3	/	/
COc1ccc(CNC(=O)COC(=O)c2cncc(Br)c2)cc1	1	2	0.073	0.077
C=CCN(CC=C)S(=O)(=O)c1ccc(NC(=S)NC(=O)/C=C/c2ccc(C)cc2)cc1	0	3	1.7*	0.084
COc1ccc(OCCNc2cc(N3CCCCC3)ccc2[N+](=O)[O-])cc1	-1	2	/	/
Cn1c(=O)c2c(ncn2CCC(=O)N/N=C/c2ccncc2)n(C)c1=O	-5	/	/	/
Cc1ccc2c(N)c(C#N)sc2n1	-3	2	3.4*	0.081
CC(=O)Oc1ccc(C2C3=C(CC(C)(C)CC3=O)Nc3cc4c(cc32)OCCO4)cc1 (configuration not stated)	0	4	0.68	/
N#C/C(=C/c1ccc([N+](=O)[O-])cc1)C(N)=O	0	4	-3.7*	0.06*
CC(Oc1ccc(Cl)cc1)C(=O)NCCN1C(=O)S/C(=C\c2cccnc2)C1=O (configuration not stated)	0	1	-0.12	/
CCN(CC)S(=O)(=O)c1ccc(O)c(C(=O)OCC(=O)N2c3ccccc3CC2C)c1 (configuration not stated)	0	/	/	/
CCOP(=O)(OCC)C(NC(=O)Nc1ccc(C)cc1)C(N)=O (configuration not stated)	-2	/	/	/
O=C(CCS(=O)(=O)c1ccc(Br)s1)Nc1ccccc1Br	0	5	0.018	/
O=C(NCc1nnc(SCc2ccc(C(F)(F)F)cc2)n1-c1ccccc1)C12CC3CC(CC(C3)C1)C2	2	4	-1.5	/
COc1cccc(-c2cc(C(=O)Nc3cccnc3)no2)c1	111*	9	5.9*	0.089
SMILES	bCat nuc transl	MT stabilizer	ROMK mod	ROMK hit retest
Cc1noc(C)c1S(=O)(=O)Nc1ccc(O)c2c(=O)cc(-c3ccccc3Cl)oc12	-2	/	/	/
Cc1nn(-c2ccccc2)c(N2CCCC2)c1/C=N/NC(=O)c1cc(-c2cccnc2)nc2ccccc12	1	10	/	/
CCCCN1C(=O)/C(=C/C=C2\SCCN2C)SC1=S	-2	2	-3.3*	0.052*
COc1ccc(NS(=O)(=O)c2cc(OCC(N)=O)c(C)cc2Cl)cc1	0	4	0.5	/
O=C(O)c1ccoc1CN1CCCCC1	-1	2	1.7*	0.075
CCOC(=O)CS(=O)(=O)c1nc(-c2ccccc2)cc(C(F)(F)F)n1	4	5	-4.5*	0.059*
COc1cccc(NC(=S)NC2CC(C)(C)NC(C)(C)C2)c1	0	2	0.085	/
CCC(=O)NC1CCN(C(=S)NC)CC1	1	1	0.18	/
N#CCCN(Cc1ccccc1)C(=S)Nc1ccccc1	/	3	-0.62	/
Nc1c(C(=O)Nc2ccc(S(=O)(=O)N3CCCC3)cc2)sc2nc3ccc(OC(F)(F)F)cc3cc12	0	8	-0.03	/
O=c1[nH]c2ccccc2nc1/C=C(\O)c1cccs1	1	1	-2.5*	0.045*
O=C(NC1CCCCC1)C(c1ccc(Cl)cc1)N(C(=O)c1ccccn1)c1cccnc1 (configuration not stated)	0	2	-0.22	/
O=C(Cn1c(-c2ccccn2)nc2ccccc21)N/N=C/c1cccnc1	1	/	-0.79	/

Screening data deposited in PubChem BioAssay by several laboratories.
